DAGLB inh: blocks human DAGLB lipase activity. inhibition, % at 5.17 µM. actives 0.059% (n = 340,000). Q8NCG7. HEK293T DAGLB membrane lysate, EnzChek fluorogenic substrate; in the data active = inhibition above about 34%;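 note: 0% = enzyme with vehicle and 100% = wells lacking enzyme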
UCH37 DUB inh: human UCH37 deubiquitinating enzyme inhibition. Q9Y5K5. purified proteasome/UCH37, Ub-AMC cleavage fluorescence. inhibition, % (no concentration beside the values). actives 0.33% (n = 330,000);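 active = mean inhibition over replicate wells above about 20%, limit read from the data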;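 note: 0% = compound-free wells with enzyme and 100% = wells lacking proteasome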
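Schedule: 30 min plus 25 min, room temperature / Material: human UCH37 within purified proteasomes / Technique: AMC fluorescence intensity at 355/460 nm / Buffer or medium: pH 7.4 Tris-HCl (50 mM) with ovalbumin, ATP-MgCl2, DTT / Controls: wells without proteasome as full block, compound-free enzyme plus substrate as uninhibited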
NRP1-CendR mod: modulators of CendR peptide binding to human neuropilin-1. O14786. AID 602438. actives 0.85% (n = 360,000). inhibition, % at 25 µM. FAM-RPARPAR peptide binding to NRP-1, fluorescence polarization;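 active = inhibition or corrected inhibition above about 18%, plus a signal ratio from 0.5 to 1.5, limit read from the data, passing the limit was not always enough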
Target sequence (O14786 whole entry, looked up): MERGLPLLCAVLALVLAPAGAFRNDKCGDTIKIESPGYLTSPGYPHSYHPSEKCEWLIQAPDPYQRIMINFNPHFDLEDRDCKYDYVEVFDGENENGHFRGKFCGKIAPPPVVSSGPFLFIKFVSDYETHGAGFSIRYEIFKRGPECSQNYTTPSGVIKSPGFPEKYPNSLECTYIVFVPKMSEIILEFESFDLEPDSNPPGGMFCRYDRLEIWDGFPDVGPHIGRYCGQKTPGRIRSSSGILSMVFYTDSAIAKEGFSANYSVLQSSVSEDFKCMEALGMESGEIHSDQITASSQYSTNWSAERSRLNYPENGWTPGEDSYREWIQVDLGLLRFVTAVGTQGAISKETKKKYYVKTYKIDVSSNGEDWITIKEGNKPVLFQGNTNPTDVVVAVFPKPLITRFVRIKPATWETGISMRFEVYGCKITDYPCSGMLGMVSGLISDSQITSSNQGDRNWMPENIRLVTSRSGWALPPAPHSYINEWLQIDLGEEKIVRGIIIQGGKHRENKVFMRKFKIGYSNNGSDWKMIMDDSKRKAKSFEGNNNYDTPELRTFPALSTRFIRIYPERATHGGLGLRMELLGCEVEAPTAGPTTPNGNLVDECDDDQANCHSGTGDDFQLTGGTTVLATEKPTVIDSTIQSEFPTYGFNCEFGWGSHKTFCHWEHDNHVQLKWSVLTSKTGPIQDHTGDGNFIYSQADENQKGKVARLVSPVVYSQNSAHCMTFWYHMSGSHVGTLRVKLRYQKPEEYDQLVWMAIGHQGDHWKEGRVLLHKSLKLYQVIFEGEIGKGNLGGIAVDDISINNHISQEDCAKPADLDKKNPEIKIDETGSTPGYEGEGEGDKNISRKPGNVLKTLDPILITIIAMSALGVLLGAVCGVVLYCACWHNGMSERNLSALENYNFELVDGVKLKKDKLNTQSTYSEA
MT1-MMP act inh: MT1-MMP (human) activation inhibition. GFP/RFP ratio change, % at 20 µM. P50281. AID 651647. HT1080 RFP-PRO-GFP cells, GFP/RFP ratio fluorescence, overnight; percent of plate control window, DMSO zero. actives 0.061% (n = 360,000);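 active = GFP/RFP ratio change of at least 30% with cell ATP level not reduced by more than half and red fluorescence within 50% of control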
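system = RFP-PRO-GFP reporter HT1080 cells | dosing = 20 µM single dose, 1% DMSO | timing = overnight cell settling, then overnight compound exposure, 37 °C, 5% CO2 | read-out basis = GFP/RFP fluorescence ratio | controls = DMSO and RFP-L50D-GFP cell wells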
Fh CTSL1 inh: counter-screen for PFM18AAP inhibitors: inhibitors of F. hepatica cathepsin L1; inhibition, % at 5.96 µM; recombinant F. hepatica cathepsin L1, Z-Leu-Arg-MCA fluorescence; actives 0.49% (n = 300,000);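 active = inhibition above the mean of all tested compounds plus 3 SD, set per screening campaign, cut at about 17% in these data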;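 note: 0% = plate median of test compound wells and 100% = 1 µM Z-Phe-Ala-diazomethylketone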
DAGLB confirm: DAGLB (human) inhibition, confirmation screen. shares compounds with DAGLB inh. HEK293T DAGLB membrane lysate, EnzChek fluorogenic substrate. inhibition, % at 5.17 µM. actives 73% (n = 190). AID 504445;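 active = mean inhibition over triplicate wells above a set limit taken from the primary lipase screen, cut at about 34% in these data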;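 note: 0% = DAGLB with DMSO and 100% = wells lacking DAGLB enzyme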
* marks the source's active call; other numbers are inactive results; · = no result given. Most compounds without a hit are left out; they make up all but 1.5% or so of the library.

SMILES	DAGLB inh	UCH37 DUB inh	NRP1-CendR mod	MT1-MMP act inh	Fh CTSL1 inh	DAGLB confirm
Cc1nn(-c2ccccc2)c(Cl)c1C=NNC(=O)c1cnccn1	·	-8.9	·	·	·	·
O=C(NNc1c2ccccc2nc2ccccc12)c1ccc(O)cc1O	39.2*	-8.0	-26.5	26.9	-0.8	52.9*
CC1=NN(c2ccc(Cl)cc2)C(=O)/C1=C\c1cccn1-c1ccc(S(N)(=O)=O)cc1	36.5*	4.1	-19.3	7.0	-1.2	28.2
Cc1cccc(C)c1NC(=O)CSc1nc2ccccc2c(=O)[nH]1	2.3	-0.9	-7.1	4.9	-2.9	·
O=C(COC(=O)CNC(=O)C1CCCCC1)Nc1ccccc1	·	2.7	0.7	-0.6	·	·
COc1cc(C=NN2CCOCC2)ccc1OCc1ccccc1	·	3.0	·	·	·	·
Cc1sc2ncnc(NN=Cc3ccc(O)cc3)c2c1C	·	7.7	·	·	·	·
c1ccc(-c2ccc3cnccc3n2)cc1	·	·	1.1	2.2	·	·
O=C(NN1C(=O)/C(=C/c2ccc(O)c(O)c2)SC1=S)c1ccccc1	38.6*	·	-202.7	-30.5	33.6*	32.0
Oc1ccc(C=NN2CCN(C3c4ccccc4-c4ccccc43)CC2)cc1O	·	2.8	·	·	·	·
Nc1n[nH]c(=S)n1N=C1C(=O)Nc2ccccc21	·	18.0	·	·	·	·
Cc1ccc2c(c1)-c1c(cnn1CC(=O)NC(C)CCc1ccco1)CO2 (stereo not drawn)	-3.7	1.3	-33.1	-9.8	0.3	·
CC(=O)c1ccc(N2CCN(c3ccc(C(F)(F)F)cn3)CC2)cc1	50.3*	-1.1	-0.5	0.6	-0.5	70.1*
CCOc1cc(C=NNC(=O)C(C)Sc2ccccc2)ccc1O (stereo not drawn)	·	2.3	·	·	·	·
Nc1cccc2c1C(=O)c1ccc(Cl)cc1C2=O	37.9*	2.7	-48.7	11.1	·	40.2*
CCOc1ccccc1N1CCN(C2=C(NS(=O)(=O)c3cccs3)C(=O)c3ccccc3C2=O)CC1	43.7*	1.7	-4.0	1.9	-3.4	39.4*
COc1cc(C(C)=NNC(=S)NC(C)C)cc(OC)c1OC	·	1.7	·	·	·	·
O=[N+]([O-])c1ccc(N2CCN(c3ccccc3)CC2)cc1	34.2*	5.4	1.4	3.0	2.9	82.3*
CC1(C)CC(=O)C2=C(C1)N=C1c3ccccc3C(=O)C1C2c1ccc(Cl)cc1 (stereo not drawn)	36.8*	0.1	-17.5	-36.5	1.7	35.0*
CCCC(=O)NC(c1cccs1)c1cc([N+](=O)[O-])c2cccnc2c1O (stereo not drawn)	34.6*	12.5	10.9	10.8	2.7	19.6
CC(=NNC(=O)COc1ccc(C)cc1[N+](=O)[O-])c1ccc2c(c1)OCCO2	·	5.7	·	·	·	·
CCOC(=O)/C(C#N)=C/C=C1\C=Cc2ccccc2N1CC	36.8*	2.9	-18.2	-75.9	5.7	46.0*
C/C(C/C(C)=C1/SC(=S)NC1=O)=C1\SC(=S)NC1=O	47.1*	8.9	-232.4	-19.9	·	35.3*
O=C(COc1cccc(Br)c1)NN=C1CCSC1	·	0.9	·	·	·	·
C/C(C=NNC(=O)c1cccnc1)=C\c1ccco1	·	10.6	·	·	·	·
SMILES	DAGLB inh	UCH37 DUB inh	NRP1-CendR mod	MT1-MMP act inh	Fh CTSL1 inh	DAGLB confirm
CN(C)c1ccc(N=Nc2nc3ccccc3n2C)cc1	35.9*	7.5	13.2	19.7	-1.4	58.9*
COc1ccc(CCNC(=O)CC(C)=NNC(=O)C(c2ccccc2)c2ccccc2)cc1OC	·	1.7	·	·	·	·
O=C(O)c1ccccc1NS(=O)(=O)c1ccc(NN=Cc2ccc(F)cc2)c([N+](=O)[O-])c1	36.6*	10.9	-15.8	6.6	·	33.5
CN1c2ccc([N+](=O)[O-])cc2N(C)C1(C)c1ccccc1 (stereo not drawn)	36.9*	3.5	-17.5	15.1	·	33.1
Cc1ccc(NS(=O)(=O)c2cc([N+](=O)[O-])ccc2NNC(=S)Nc2cccc(Cl)c2)c(C)c1	44.5*	6.1	-132.3	2.5	2.4	74.2*
COC(=O)C1=C(C(=O)OC)SC(=C2C(=S)C(C)(C)N(C(=O)C3CC3)c3ccccc32)S1	41.4*	10.6	1.3	29.5	3.0	47.1*
Nc1cc([N+](=O)[O-])cc2oc(-c3ccccc3)cc12	36.9*	1.9	-38.7	-26.6	0.6	36.9*
COC(=O)NN=Cc1c(C)c(C(=O)c2ccc(F)cc2)n2ccccc12	·	4.2	·	·	·	·
O=C(O)COc1ccccc1/C=N/Nc1ccc(S(=O)(=O)Nc2ccc(Cl)cc2)cc1[N+](=O)[O-]	39.7*	·	17.8	10.2	4.1	39.9*
Nc1cccc(C(=O)NN=Cc2ccsc2)c1	·	1.1	·	·	·	·
CC(=O)Oc1cc2c3c(c1)/C(=C1/SC(=S)NC1=O)C(=O)N3C(C)(C)C=C2C	50.2*	2.6	22.6	8.6	-0.1	59.4*
NC(=O)c1sc2nc3c(c(-c4ccco4)c2c1N)CCC3	0.2	7.7	-12.1	-22.1	0.2	·
N#C/C(=N\Nc1ccc([N+](=O)[O-])cc1)C(N)=S	37.6*	·	-37.1	49.2	4.3	25.9
O=C(O)c1ccccc1NS(=O)(=O)c1ccc(N/N=C/c2ccc(O)c(O)c2)c([N+](=O)[O-])c1	52.4*	·	9.0	24.6	·	59.0*
CCSc1nnc([C@H](Cc2ccccc2)NC(=O)OC(C)(C)C)o1	-4.9	2.3	-4.9	-0.3	1.1	·
N=C1C(c2nc3ccccc3s2)=C(O)CN1NC(=O)c1ccccc1[N+](=O)[O-]	37.4*	4.1	-7.0	-1.5	-0.6	52.6*
O=C1/C(=C/c2ccc(O)c(O)c2)SC(=S)N1Nc1ccccc1	40.0*	7.4	-187.8	-14.6	·	29.7
Nc1ccc2c(c1)C(=O)c1cc(Cl)c(Cl)cc1-2	34.2*	0.4	3.3	2.9	·	39.5*
COc1ccc(-c2[nH]ncc2CN(C)C(C)c2cccs2)c(F)c1 (stereo not drawn)	-6.4	3.3	-8.6	3.3	0.6	·
CC(CC(=O)Nc1cccc2c1CCCC2)=NNC=O	·	1.4	·	·	·	·
CC(=O)c1ccc(NC(=O)COC(=O)c2ccccc2N=Nc2ccc(N(C)C)cc2)cc1	36.2*	5.6	-8.7	17.0	2.0	27.7
CCN1C(=O)C(C)SC1=NS(=O)(=O)c1ccc(Cl)s1 (stereo not drawn)	·	-3.1	·	·	·	·
CC(C)(C)OC(=O)[C@H](Cc1ccccc1)NC(=O)c1nc[nH]c1C(=O)NC1CCNCC1	0.2	9.2	9.1	1.9	-3.8	·
O=C(Cn1nc2n(c1=O)-c1ccccc1SC2)NN=Cc1ccncc1	·	7.0	·	·	·	·
O=C1C(=C(c2ccccc2)c2ccccc2)Nc2ccccc21	39.9*	1.7	-11.5	11.1	5.2	38.2*
CCN(CC)CCNC(=O)c1ccc(NC(=O)c2cccc(S(=O)(=O)N3CCc4ccccc43)c2)cc1	-0.1	4.6	-9.6	3.4	·	·
COc1cc(C=NNC(=O)CN(CCc2ccccc2)S(=O)(=O)c2ccc(NC(C)=O)cc2)cc(OC)c1OC	·	2.3	·	·	·	·
Cc1ccc(C=NNc2nc3ccccc3s2)o1	·	4.9	·	·	·	·
